Compounds with a hit are over-represented: about 2.1% of the library has one in this group of screens.
MC4R antagonist: blocks human MC4R cAMP signaling; P32245; MC4R-expressing cells, MTII-stimulated cAMP, LANCE TR-FRET; inhibition, % at 6.5 µM; actives 0.48% (n = 360,000); AID 540295;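 active means inhibition above its plate's cutoff, the mean of tested wells on that plate plus 3 SD, cut at about 29% in these data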;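 further: 0% = Melanotan II alone and 100% = Melanotan II plus saturating MCL0020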
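Material – human MC4R-expressing U2OS cells · Repeats – no replicates · Detection – TR-FRET with Eu-cAMP and labeled anti-cAMP, 671 nm · Times – compound 30 min, challenge 1 h, detection 1 h · Compound – single nominal compound dose of 6.5 µM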
TLR9-MyD88 block: blocks human TLR9 binding to MyD88; actives 0.21% (n = 340,000); Q9NR96+Q99836; AID 504734; CHO BLA complementation TLR9-MyD88, CCF4 FRET ratio; inhibition, % at 4.98 µM;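 active means inhibition above the mean over all tested compounds plus 3 SD, cut at about 21% in these data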;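 further: 0% = DMSO only wells and 100% = clavulanate BLA inhibitor control wells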
MC4R barr agon: agonists of human melanocortin 4 receptor (MC4R) beta-arrestin; U2OS MC4R beta-arrestin complementation, luminescence; percent of melanotan II response, DMSO zero; P32245; AID 540308; activation, % at 8.9 µM; actives 0.98% (n = 360,000);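 active means activation above a per-plate cutoff, the mean activation of sample wells on that plate plus 3 SD, cut at about 8% in these data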
MIN6 prolif-1: inducers of beta-cell replication in MIN6 cells; MIN6 cells proliferation, ATPlite luminescence, 48 h; cells starved in 0.2% serum; 100% = growth in 10% serum; proliferation, % at 10 µM; actives 0.29% (n = 330,000);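 active means compounds whose signal lies at least 3.5 SD above the mean of all wells on their plate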;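 further: 0% = DMSO-treated cells in low-serum medium and 100% = 10% serum control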
NOD2 RIPK2 PPI: blocks binding of human NOD2 to RIPK2 | O43353 | CHO BLA complementation NOD2-RIPK2, CCF4 ratio | inhibition, % at 4.98 µM | actives 0.38% (n = 360,000) | AID 624267; in the data active means inhibition above about 21%;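 further: 0% = vehicle only and 100% = reference blocker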
Target sequence (O43353 whole entry, looked up): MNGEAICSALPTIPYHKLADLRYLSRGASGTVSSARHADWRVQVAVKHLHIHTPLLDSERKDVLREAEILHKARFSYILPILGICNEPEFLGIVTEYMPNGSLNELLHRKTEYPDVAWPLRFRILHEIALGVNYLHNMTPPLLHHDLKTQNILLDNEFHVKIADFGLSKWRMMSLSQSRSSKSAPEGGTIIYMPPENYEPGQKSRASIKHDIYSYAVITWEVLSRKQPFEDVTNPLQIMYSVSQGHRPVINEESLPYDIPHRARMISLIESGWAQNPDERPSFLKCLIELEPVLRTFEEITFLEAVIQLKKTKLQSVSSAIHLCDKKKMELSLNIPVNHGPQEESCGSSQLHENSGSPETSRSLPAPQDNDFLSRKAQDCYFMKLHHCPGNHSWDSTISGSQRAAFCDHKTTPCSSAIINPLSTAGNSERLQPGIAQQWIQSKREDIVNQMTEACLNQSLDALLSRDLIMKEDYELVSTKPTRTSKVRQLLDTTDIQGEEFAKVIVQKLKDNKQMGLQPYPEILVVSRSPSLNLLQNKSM
TLR4-MyD88 BLA: inhibitors of human TLR4-MyD88 binding; inhibition, % at 8.4 µM; HeLa CL3-4 TLR4/MyD88 BLA complementation, FRET ratio; actives 0.18% (n = 200,000); in the data active means inhibition above about 25%;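 further: 0% = vehicle and 100% = reference inhibitor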
MIN6 prolif-2: confirmation of inducers of beta-cell replication in MIN6 cells; shares compounds with MIN6 prolif-1; proliferation increase, % at 50 µM; MIN6 beta-cell proliferation, ATPlite luminescence, 48 h; cells kept in 0.2% serum; scaled between 0.2% and 10% serum; 920 tested, under 10 active; AID 463095;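 active means proliferation increase above 40% at any of the four tested concentrations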
Active calls of the source: *; . = no result shown.

SMILES	MC4R antagonist	TLR9-MyD88 block	MC4R barr agon	MIN6 prolif-1	NOD2 RIPK2 PPI	TLR4-MyD88 BLA	MIN6 prolif-2
CC(C)c1c(C(=O)N/N=C/C=C/c2ccccc2)nnn1-c1nonc1N	3	3	3	12*	-1	.	-6
CNS(=O)(=O)c1cccc(C(=O)OCC(=O)N(Cc2ccccc2)C(C)(C)C)c1	0	-10	-1	-3	4	-7	.
COCCc1ncc(CN2CCCCC2C(=O)Nc2ccc(Oc3ccccc3)nc2)cn1 (centres undefined)	1	5	-3	10*	-5	.	-2
COc1ccc(C(C(=O)NCc2ccccc2)N(C(=O)c2snc(C(N)=O)c2N)c2ccccc2OC)cc1OC (centres undefined)	4	6	0	22*	-2	.	-2
C[C@H]1CN([C@@H](C)CO)C(=O)CCCn2nncc2CO[C@@H]1CN(C)S(=O)(=O)c1ccc(Oc2ccccc2)nc1	5	-5	0	.	-3	.	.
Cn1ccnc1C1CCCCN1Cc1nc(-c2ccc(Cl)cc2)no1 (centres undefined)	-2	-1	-3	3	1	10	.
COc1cc(C(=O)N/C(=C\c2cn(S(=O)(=O)N(C)C)c3ccccc23)C(=O)NCCCO)cc(OC)c1OC	-5	9	-1	8.6*	-9	-11	-3
CCOc1ccc(CCNC(=O)COc2cccc(-n3cnnn3)c2)cc1OCC	15	-6	1	2	-15	.	.
O=C1CSC(c2ccc(Cl)cc2)N1Nc1nc(N2CCOCC2)nc(N2CCOCC2)n1 (centres undefined)	6	2	0	9.7*	4	0	-4
O=C(NCC(=O)N(Cc1ccc(F)cc1)C(C(=O)NC1CCCC1)c1ccco1)c1ccco1 (centres undefined)	13	2	-2	7.1*	-10	-2	-2
COc1ccc(-c2noc(COc3ccc4c(c3)OCO4)n2)cc1OC	3	0	0	11*	-4	5	1
Nc1ccn([C@@H]2O[C@H](CNCc3cnc(N4CCOCC4)nc3)[C@@H](O)[C@H]2O)c(=O)n1	18	-8	2	.	-6	.	.
COc1ccc(OC)c2c1sc(=NC(=O)C1COc3ccccc3O1)n2C (centres undefined)	3	-10	0	7.7*	7	.	-2
CC(C)CC(c1nnnn1C(C)C)N1CCN(c2ccccc2)CC1 (centres undefined)	3	-7	-3	7.3*	-1	-2	-2
O=C(O)CCc1ccc(-c2ccc(Cl)cc2)n1CC(=O)O	0	2	0	5.8*	-11	-6	0
Cc1oc2ccc(O)cc2c1C(=O)c1ccc(F)cc1	16	.	0	15*	-2	.	4
Cc1ccc(C)c(NC(=O)C(=O)NCC2CCCN2S(=O)(=O)c2cccs2)c1 (centres undefined)	5	-2	-4	4	1	.	.
COc1cc(OC)cc(-c2nc(-c3cccs3)no2)c1	-3	-4	6	7.7*	-2	-9	1
COc1nc(N/N=C/c2ccc(C)cc2)nc(N2CCCCC2)n1	9	4	-1	7.4*	8	14	-1
CCn1c(/C=C/c2c[nH]c3ccccc23)nc2ccccc2c1=O	-2	-1	4	-3	1	17	.
O=C(CSc1ncn(-c2ccccc2)n1)Nc1nc(-c2ccccc2)cs1	7	-2	6	-2	4	7	.
NNC(=O)CCCCCCCCCCOCCCCO	17	-7	1	0	-1	.	.
Cc1c(NS(=O)(=O)c2cccc(C(=O)O)c2)c(=O)n(-c2ccccc2)n1C	14	-13	-4	4.9*	-12	.	-4
O=C(c1cc(Cl)ccc1O)N1CCN(S(=O)(=O)c2cccs2)CC1	10	-6	-1	0	-5	.	.
COc1ccc(Cn2c(=O)[nH]c3cc(C(=O)N4CCN(c5ccc(C(C)=O)cc5)CC4)ccc3c2=O)cc1	2	-6	-1	0	-3	.	.
SMILES	MC4R antagonist	TLR9-MyD88 block	MC4R barr agon	MIN6 prolif-1	NOD2 RIPK2 PPI	TLR4-MyD88 BLA	MIN6 prolif-2
Cc1ccc(N(C(=O)c2snc(C(N)=O)c2N)C(C(=O)NCC2CCCO2)c2ccc(C)o2)c(C)c1 (centres undefined)	5	6	0	17*	7	.	-6
CC1COc2c3ccccc3nn21 (centres undefined)	.	.	.	.	-5	.	.
CC1(C)CN(c2ccc(C(=O)c3ccccc3)cc2)C1=O	13	-3	-1	7.8*	5	1	-1
Cc1ccc(C(C(=O)NC2CCCCC2)N(CC2CCCO2)C(=O)CNC(=O)c2ccco2)cc1 (centres undefined)	4	2	-2	5.5*	-1	5	-1
CC(C)n1c(=O)c2ccccc2n1Cc1cn(Cc2cccnc2)nn1	.	.	.	.	3	.	.
CCCCC(=O)Nc1ccccc1C#N	-5	-7	1	5.8*	-7	5	-1
CCc1nc2sc(C#N)c(N)c2c2c1CCCC2	-13	-8	4	6.3*	-12	0	3
COC(=O)c1cc(-c2ccc3c(c2)OCO3)nc2ccccc12	3	-2	0	3	-2	0	.
CC(NS(=O)(=O)c1ccc2c(c1)C(C)(C)C(=O)N2C)c1ccccc1 (centres undefined)	7	-1	-1	-1	-1	.	.
Cc1ccc(OCCCCN2CCc3ccccc3C2)cc1	2	-4	4	-3	1	.	.
Cc1cccc(C)c1NC(=O)CN(C)C(=O)CN1C(=O)NC2(CCCC2)C1=O	3	-2	-3	6	-8	.	.
CCOc1ccc(-c2nc(-c3cccnc3)no2)cc1OCC	-2	-9	-2	9.7*	-6	8	-1
CCCn1nnc(NC(=O)c2ccc(Cl)cc2Cl)n1	-7	-1	-1	-2	-2	16	.
CC1Cc2nc(SCC(=O)N3CCc4ccccc43)n(C)c(=O)c2S1 (centres undefined)	-6	-3	1	-1	-8	5	.
Cc1cc(C)cc(NC(=O)CN2CCC(NC(=O)c3cccc(F)c3)CC2)c1	4	7	-2	-1	2	.	.
CCOCCCNc1nc(=S)[nH]c2cc(OC)c(OC)cc12	9	-2	2	7.2*	0	-2	0
NC1=NC(=O)/C(=C/c2ccccc2OS(=O)(=O)c2ccccc2)S1	-3	-3	-3	0	-7	1	.
CCC(C)N(C(=O)CSc1ncnc2sccc12)C1CCS(=O)(=O)C1 (centres undefined)	0	1	-1	14*	1	.	4
CCC(=O)N1N=C(c2ccccc2)CC1c1ccc([N+](=O)[O-])cc1 (centres undefined)	1	-8	0	7.3*	3	-1	-6

Screening data as filed in PubChem.
